The values that follow come from publication PMC9513682 (RSC Advances, 2022).

In one series the target is B-RAF(V600E) (Homo sapiens, UniProt P15056, V600E). Put plainly: B-RAF. As to conditions: for IC50: B-RAF (V600E) IC50, n = 3; for selectivity for B-RAFV600E kinase over B-RAF wild-type kinase: ratio of kinase IC50 values. The series is classed as biochemical.
A further series concerns WM266.4 melanoma cells. The experiment in a line: MTT cytotoxicity assay, B-RAFV600E-mutated melanoma cells. The series is classed as cell-based. The note with it: for potency against WM266.4 melanoma cells relative to dabrafenib: WM266.4 cells. The essentials: (§1)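 WM266.4 (B-RAFV600E) and Sk-mel-23 (B-RAF wild type) melanoma cells were grown in DMEM with FBS, penicillin and streptomycin at 37 °C under CO₂. […] MTT reagent was added and cells re-incubated; absorbance was read at 590 nm. IC50 was taken from concentration–inhibition curves (n = 3).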

The test system of another series is Sk-mel-23 melanoma cells. The experiment in a line: MTT cytotoxicity assay, B-RAF wild type melanoma cells. As to conditions: Homo sapiens, SK-MEL-23, 48 h, read-out: Sk-mel-23 IC50. Type of series: cell-based. In short, it runs like this: as §1
For orientation: Formazan colour is commonly taken as a measure of viable cells.

The subject of series [1] is phosphorylation of downstream ERK1/2 (pT202/Y204) in WM266.4 cells. The experiment in a line: Cell-based B-RAFV600E kinase assay. As to conditions: for pERK 1/2: WM266.4 cell line, mean ± standard error of two experiments. The essentials:
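Phospho-ERK1/2 (pT202/Y204) and total ERK1/2 were measured by a single-step sandwich ELISA (affinity-tagged capture antibody, reporter-conjugated detector antibody). pERK was reported in ng/mL as duplicate determinations. % inhibition was calculated against untreated control cells, as mean ± S.E. of two experiments.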

A further series deals with B-RAF (wild-type) (Homo sapiens, UniProt P15056). Put plainly: B-RAF. Type of series: biochemical.
B-RAF (wild-type), sequence (P15056 whole entry): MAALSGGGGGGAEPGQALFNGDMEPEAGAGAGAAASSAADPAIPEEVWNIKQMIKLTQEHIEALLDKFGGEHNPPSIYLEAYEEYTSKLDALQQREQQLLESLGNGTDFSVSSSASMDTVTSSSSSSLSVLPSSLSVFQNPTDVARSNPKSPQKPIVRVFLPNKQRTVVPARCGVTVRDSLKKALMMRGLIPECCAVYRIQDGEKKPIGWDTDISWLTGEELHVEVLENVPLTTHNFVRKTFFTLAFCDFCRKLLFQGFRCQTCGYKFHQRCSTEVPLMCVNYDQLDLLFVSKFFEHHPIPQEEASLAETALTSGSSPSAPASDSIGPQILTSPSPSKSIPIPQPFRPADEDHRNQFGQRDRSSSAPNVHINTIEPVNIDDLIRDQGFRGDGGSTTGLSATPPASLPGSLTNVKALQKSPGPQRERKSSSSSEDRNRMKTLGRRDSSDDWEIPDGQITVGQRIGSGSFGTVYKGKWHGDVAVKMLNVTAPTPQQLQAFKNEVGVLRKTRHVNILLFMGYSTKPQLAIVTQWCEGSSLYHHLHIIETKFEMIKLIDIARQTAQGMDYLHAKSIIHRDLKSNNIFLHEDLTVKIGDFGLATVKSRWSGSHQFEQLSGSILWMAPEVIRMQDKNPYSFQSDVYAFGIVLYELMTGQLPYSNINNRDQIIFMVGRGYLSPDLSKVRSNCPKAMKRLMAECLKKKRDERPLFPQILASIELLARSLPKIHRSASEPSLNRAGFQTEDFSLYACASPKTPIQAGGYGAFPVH

B-RAF(V600E), sequence (P15056 whole entry V600E): as the sequence (P15056 whole entry) above, with V600E counted along it

On to `Cc1ccc(C(CS(=O)(=O)c2ccccc2)=NNc2nc(C)c(N=Nc3cccc(C)c3)s2)cc1` [Compound 7b, N-(2-Benzenesulfonyl-1-p-tolyl-ethylidene)-N′-(4-methyl-5-m-tolylazo-thiazol-2-yl)-hydrazine], for which the IC50 amounted to 36.3 ± 1.9 nM against B-RAF(V600E), 7870 ± 400 nM in the series on Sk-mel-23 melanoma cells and 124 ± 6.6 nM at B-RAF (wild-type). Also, on B-RAF(V600E), the “selectivity for B-RAFV600E kinase over B-RAF wild-type kinase” value (from here on “selectivity for B-RAFV600E kinase”) is on record as “approximately four”. The “potency against WM266.4 melanoma cells relative to dabrafenib” value in the series on WM266.4 melanoma cells is reported as “three to five”. The “pERK 1/2” value in series [1] is 1.339 ± 0.035 ng mL^−1.
The compound `Cc1ccc(C(CS(=O)(=O)c2ccccc2)=NNc2nc(C)c(N=Nc3ccccc3)s2)cc1` [Compound 7a, N-(2-Benzenesulfonyl-1-p-tolyl-ethylidene)-N′-(4-methyl-5-phenylazo-thiazol-2-yl)-hydrazine] registered an IC50 on B-RAF(V600E) of 199 ± 10 nM.
On B-RAF(V600E), `Cc1ccc(C(CS(=O)(=O)c2ccccc2)=NN=C2N=C(c3ccc(C)cc3)CS2)cc1` [Compound 13b, N-(2-Benzenesulfonyl-1-p-tolyl-ethylidene)-N′-(4-p-tolyl-5H-thiazol-2-ylidene)-hydrazine] yielded an IC50 of 206 ± 11 nM.
Take `COc1ccc(-c2csc(NN=C(CS(=O)(=O)c3ccccc3)c3ccc(F)cc3)n2)cc1` [Compound 19, N-[2-Benzenesulfonyl-1-(4-fluorophenyl)-ethylidene]-N′-[4-(4-methoxyphenyl)thiazol-2-yl]-hydrazine]: the IC50 against B-RAF(V600E) is 116 ± 8 nM.
For the compound `CC(C)(C)c1nc(-c2cccc(NS(=O)(=O)c3c(F)cccc3F)c2F)c(-c2ccnc(N)n2)s1` [Dabrafenib, dabrafenib], the IC50 with Sk-mel-23 melanoma cells turned out to be 9030 ± 460 nM. The “pERK 1/2” value in series [1] turned out to be 0.769 ± 0.018 ng mL^−1. Further, the “% inhibition of pERK 1/2” value in series [1] (WM266.4 cells, compared with the control cancer cells) was determined as 71.9%.
Turning to `Cc1ccc(C(CS(=O)(=O)c2ccccc2)=NNC(N)=S)cc1` [Compound 3, 2-Benzenesulfonyl-1-p-tolyl-ethanone thiosemicarbazone], on B-RAF(V600E), half-maximal inhibition (IC50) required 115 ± 6 nM.
On the same count and under the same terms, the figure for `Cc1ccc(N=Nc2sc(NN=C(CS(=O)(=O)c3ccccc3)c3ccc(C)cc3)nc2C)cc1` [Compound 7c, N-(2-Benzenesulfonyl-1-p-tolyl-ethylidene)-N′-(4-methyl-5-p-tolylazo-thiazol-2-yl)-hydrazine] is 108 ± 5.6 nM.
The same measure, in the same setting: the figure for `Cc1ccc(C(CS(=O)(=O)c2ccccc2)=NNC2=NC(=O)C(=NNc3ccc(Cl)cc3)S2)cc1` [Compound 11b, 2-[N′-(2-Benzenesulfonyl-1-p-tolyl-ethylidene)-hydrazino]-5-[(4-chloro-phenyl)-hydrazono]-thiazol-4-one] is 185 ± 9.6 nM.
Regarding `Cc1ccc(C(CS(=O)(=O)c2ccccc2)=NNC2=NC(=O)C(=NNc3ccccc3)S2)cc1` [Compound 11a, 2-[N′-(2-Benzenesulfonyl-1-p-tolyl-ethylidene)-hydrazino]-5-(phenyl-hydrazono)-thiazol-4-one], the values for the IC50 against B-RAF(V600E), with Sk-mel-23 melanoma cells and at B-RAF (wild-type) were 84.9 ± 4.4 nM, 430 ± 20 nM and 361 ± 19.4 nM, respectively. At B-RAF(V600E), the “selectivity for B-RAFV600E kinase” value is on record as “approximately four”. In addition, the “potency against WM266.4 melanoma cells relative to dabrafenib” value with WM266.4 melanoma cells is recorded as “three to five”.
On to `Cc1ccc(C(CS(=O)(=O)c2ccccc2)=NN=C2N=C(c3ccc(Br)cc3)CS2)cc1` [Compound 13a, N-(2-Benzenesulfonyl-1-p-tolyl-ethylidene)-N′-[4-(4-bromo-phenyl)-5H-thiazol-2-ylidene]-hydrazine], for which the IC50 came out at 23.1 ± 1.2 nM on B-RAF(V600E), 50200 ± 2560 nM in the series with Sk-mel-23 melanoma cells and 97.9 ± 5.2 nM against B-RAF (wild-type). Besides, the “selectivity for B-RAFV600E kinase” value on B-RAF(V600E) is “approximately four”. Also, in the series with WM266.4 melanoma cells, the “potency against WM266.4 melanoma cells relative to dabrafenib” value is on record as “three to five”.
Take `NC(=S)NN=C(CS(=O)(=O)c1ccccc1)c1ccc(F)cc1` [Compound 17, 2-Benzenesulfonyl-1-(4-fluorophenyl)-ethanone thiosemicarbazone]: the IC50 against B-RAF(V600E) was 68.2 ± 3.5 nM; with Sk-mel-23 melanoma cells, 12400 ± 630 nM; against B-RAF (wild-type), 153 ± 8.2 nM. Further, at B-RAF(V600E) (relative to dabrafenib), the “activity toward B-rafV600E as share of the activity of dabrafenib” value is reported as 70%. In addition, the “potency against WM266.4 melanoma cells relative to dabrafenib” value in the series on WM266.4 melanoma cells stood at 11 fold.
As to `Cc1ccc(C(CS(=O)(=O)c2ccccc2)=NNc2nc(-c3ccc(OCCCCOc4ccc(-c5csc(NN=C(CS(=O)(=O)c6ccccc6)c6ccc(C)cc6)n5)cc4)cc3)cs2)cc1` [Compound 15, 1,1′-[1,4-Butanediylbis(oxy)]bis[4-(2-{[2-(benzenesulfonyl)-1-(p-tolyl)ethylidene]-hydrazino}thiazol-4-yl)benzene]], the IC50 was found to be 51.9 ± 2.7 nM at B-RAF(V600E), 17600 ± 890 nM in the series with Sk-mel-23 melanoma cells and 251 ± 13.5 nM against B-RAF (wild-type). In addition, the “selectivity for B-RAFV600E kinase” value on B-RAF(V600E) worked out at 5 fold. The “cytotoxic potency toward WM266.4 rather than Sk-mel-23 melanoma cells” value with WM266.4 melanoma cells (WM266.4 (B-RAFV600E-mutated) versus Sk-mel-23 (B-RAF wild type)) is given as “equal potency”.
In the case of `Cc1ccc(C(CS(=O)(=O)c2ccccc2)=NNC2=NC(=O)C(=NNc3ccc([N+](=O)[O-])cc3)S2)cc1` [Compound 11c, 2-[N′-(2-Benzenesulfonyl-1-p-tolyl-ethylidene)-hydrazino]-5-[(4-nitro-phenyl)-hydrazono]-thiazol-4-one], the IC50 against B-RAF(V600E) turned out to be 95.4 ± 5 nM; in the series on Sk-mel-23 melanoma cells, 22300 ± 1140 nM; against B-RAF (wild-type), 229 ± 12.3 nM. The “potency against WM266.4 melanoma cells relative to dabrafenib” value in the series on WM266.4 melanoma cells was determined as 11 fold.

As a reminder, the IC50 is the concentration at which inhibition is half-maximal.
